Published values collected from several papers.
Each line is one published result; the experiments were not run side by side.
Cell line: PC-3
Effect on: cell growth or viability

For `COc1ccc(-c2cc(-c3c(OC)cccc3OC)c3c(=O)[nH]c(=O)[nH]c3n2)cc1`, the IC50 was 41.5 µM (MTT; 48 h).
For `Cc1c(Cc2ccccc2)c(=O)oc2c(C)c(OCC(=O)NN=Cc3ccc(Cl)cc3)ccc12`, the viability was 5.27% (MTT; 500 µg/mL).
`Cc1nc(Nc2ccc3c(c2)/C(=C/c2ccccc2)C(=O)N3Cc2ccccc2)c2ccccc2n1` gave an IC50 of > 50 µM (MTT).
`CCCOc1nc(-c2cccc(O)c2)cc(-c2cc3cc(OC)ccc3nc2N2CCOCC2)c1C#N` gave an IC50 of 0.0639 µM (MTT; 72 h).
For `Cc1ccc(-c2cc(-c3ccc(Cl)c(F)c3)c3c(=O)n(C)c(=O)n(C)c3n2)cc1`, the IC50 was 41.5 µM (MTT; 48 h).
`Cc1nc(Nc2ccc3c(c2)/C(=C/c2ccccc2Cl)C(=O)N3)c2ccccc2n1` gave an IC50 of 2.45 µM (MTT).
`O=C(O)c1ccccc1Nc1cccc(C(F)(F)F)c1` has a GI50 of > 30 µM (SRB; 48 h).
`Cc1nc2ccc(CN(C)c3ccc(C(=O)N[C@@H](CCC(=O)O)C(=O)O)s3)cc2c(=O)[nH]1` has an IC50 of 3.09 µM (MTT; 48 h).
With `Cc1c(Cc2ccccc2)c(=O)oc2c(C)c(OCC(=O)NN=Cc3ccc([N+](=O)[O-])cc3)ccc12` the viability was 31.3% (MTT; 31.25 µg/mL).
The IC50 of `COc1ccc(-c2cc(-c3ccccc3Cl)c3c(=O)n(C)c(=O)n(C)c3n2)cc1` is reported as 6.79 µM (MTT; 48 h).
`COc1cc2ncnc(Nc3ccc4c(c3)/C(=C/c3cccc(Cl)c3)C(=O)N4C)c2cc1OC` gave an IC50 of 22.2 µM (MTT).
With `CCc1c(C)c2ccc(OCc3nnc(S)n3N)c(C)c2oc1=O` the viability was 3.08% (MTT; 500 µg/mL).
`COc1ccc(-c2cc(-c3cccc(Br)c3)c3c(=O)[nH]c(=O)[nH]c3n2)cc1` has an IC50 of 18.5 µM (MTT; 48 h).
`Cc1c(Cc2ccccc2)c(=O)oc2c(C)c(OCC(=O)NN=Cc3ccccc3)ccc12` gave a viability of 26.3% (MTT; 62.5 µg/mL).
`COc1cc2ncnc(Nc3ccc4c(c3)/C(=C/c3ccccc3)C(=O)N4C)c2cc1OC` has an IC50 of 37.9 µM (MTT).
With `CCc1c(C)c2ccc(OCC(=O)NN=Cc3ccc([N+](=O)[O-])cc3)cc2oc1=O` the viability was 22.2% (MTT; 31.25 µg/mL).
`C=CC(=O)c1cccnc1Nc1cc(C(F)(F)F)ccc1OCc1ccccc1` has a GI50 of 19 µM (SRB; 48 h).
